# Key:
# human CD137 = human CD137 (Homo sapiens, UniProt Q07011); format: cell-based; conditions: co-culture with 4T1 cells overexpressing mouse Nectin-4, 6 hours
# MC38-Nectin-4 tumors = experiment: Pharmacodynamics in MC38-Nectin-4 tumors; format: in vivo, mouse; conditions: 144 hours
# How it was run: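 C57BL/6J-hCD137 mice bore MC38-Nectin-4 tumors. Tumors were harvested 24, 48, 96 and 144 h after test compound 5 mg/kg at 0 and 24 h. Controls were harvested at 144 h: vehicle, a non-CD137-binding analogue (same schedule), or anti-CD137 agonist antibody 2 mg/kg every 3 days. Tumors were assessed by IHC (mouse CD8) and NanoString mRNA profiling.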
# human CD137, sequence (Q07011 24-255): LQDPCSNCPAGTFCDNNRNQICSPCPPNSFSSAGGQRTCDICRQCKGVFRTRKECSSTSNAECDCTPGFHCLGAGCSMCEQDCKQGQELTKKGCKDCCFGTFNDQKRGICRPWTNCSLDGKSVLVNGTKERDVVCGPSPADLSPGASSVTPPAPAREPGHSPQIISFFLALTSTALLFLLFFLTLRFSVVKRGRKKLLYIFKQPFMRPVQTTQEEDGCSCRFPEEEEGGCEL
substance,measurement,setting,value
"anti-CD137 antibody agonist: anti-human 4-1BB therapeutic antibody, urelumab, Creative Biolabs Cat. No. TAB-179",CD137 agonism (reporter activity),human CD137,induced CD137 agonism in a Nectin-4-independent manner
same,reprogramming of the tumor immune microenvironment (mRNA profiling),MC38-Nectin-4 tumors,to lesser extent
same,T cell infiltrates in tumor (CD8 IHC),"MC38-Nectin-4 tumors; BT7480 or NB-BCY 5 mg/kg at 0 and 24 hours, anti-CD137 antibody agonist 2 mg/kg",increased
